# ChEMBL document CHEMBL5303300, “EUbOPEN Chemogenomics Library - Multiplex” (2023)
# Where “and” joins values, the source holds several entries; their conditions need not be identical. Identical values can stand only once.
# Experiments:
# Assay type in all cases: toxicity, cell-based
# Fibroblast = test: Multiplex assay against human fibroblast; conditions: number of replicates 2
# How it was run: (§1)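 Compound was added to live cells that had been stained at seeding with Hoechst33342, BioTracker Green Microtubule Cytoskeleton Dye, MitoTracker Red and Annexin V Alexa Fluor 680, and imaging followed on a CQ1 microscope at 37°C and 5% CO2. CellPathfinder machine-learning gating divided cells into Hoechst high-intensity objects or normal cells, normal cells into healthy, pyknosed or fragmented nuclei, and pyknosed cells into mitotic or apoptotic. Tubulin, mitochondrial-mass and membrane-permeability phenotypes are per cents of healthy-nucleus cells.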
# HEK-293T = test: Multiplex assay against HEK293T; conditions: human, number of replicates 2; how it was run: as §1
# U2OS = test: Multiplex assay against U2OS; conditions: human, number of replicates 2; how it was run: as §1
# [1] = 12 h, 1 µM, compound concentration 1 uM
# [2] = 12 h, 10 µM, compound concentration 10 uM
# [3] = 24 h, 1 µM, compound concentration 1 uM
# [4] = 24 h, 10 µM, compound concentration 10 uM
# [5] = 48 h, 1 µM, compound concentration 1 uM
# [6] = 48 h, 10 µM, compound concentration 10 uM
smiles,measurement,setting,value
Cc1ccc2c(N)c(C(=O)NC3CCc4cc(N5CC6CCC(C5)N6)ccc4C3)sc2n1.O=CO (configuration not stated),Population Apoptotic (%),Fibroblast; [1],50% and 54%
same,Population Fragmented Nuclei (%),Fibroblast; [1],16%
same,Population Healthy Nuclei (%),Fibroblast; [1],73% and 68%
same,Population Hoechst High Intensity Objects (%),Fibroblast; [1],0% and 1%
same,Population Membrane Permeable-Phenotype (%),Fibroblast; [1],2%
same,Population Mitochondria Different-Phenotype (%),Fibroblast; [1],1% and 2%
same,Population Mitotic Cells (%),Fibroblast; [1],50% and 45%
same,Population Normal (%),Fibroblast; [1],99% and 98%
same,Population Pyknosed Nuclei (%),Fibroblast; [1],10% and 15%
same,Population Tubulin-Different-Phenotype (%),Fibroblast; [1],17% and 14%
same,Total Cell Count,Fibroblast; [1],232 and 283
same,Population Apoptotic (%),Fibroblast; [2],38% and 26%
same,Population Fragmented Nuclei (%),Fibroblast; [2],16% and 24%
same,Population Healthy Nuclei (%),Fibroblast; [2],53% and 55%
same,Population Hoechst High Intensity Objects (%),Fibroblast; [2],3% and 5%
same,Population Membrane Permeable-Phenotype (%),Fibroblast; [2],4% and 2%
same,Population Mitochondria Different-Phenotype (%),Fibroblast; [2],3% and 1%
same,Population Mitotic Cells (%),Fibroblast; [2],61% and 73%
same,Population Normal (%),Fibroblast; [2],96% and 94%
same,Population Pyknosed Nuclei (%),Fibroblast; [2],29% and 20%
same,Population Tubulin-Different-Phenotype (%),Fibroblast; [2],23% and 22%
same,Total Cell Count,Fibroblast; [2],238 and 259
same,Population Apoptotic (%),Fibroblast; [3],46% and 52%
same,Population Fragmented Nuclei (%),Fibroblast; [3],14%
same,Population Healthy Nuclei (%),Fibroblast; [3],75% and 71%
same,Population Hoechst High Intensity Objects (%),Fibroblast; [3],0%
same,Population Membrane Permeable-Phenotype (%),Fibroblast; [3],2% and 1%
same,Population Mitochondria Different-Phenotype (%),Fibroblast; [3],3% and 2%
same,Population Mitotic Cells (%),Fibroblast; [3],53% and 47%
same,Population Normal (%),Fibroblast; [3],100% and 99%
same,Population Pyknosed Nuclei (%),Fibroblast; [3],10% and 14%
same,Population Tubulin-Different-Phenotype (%),Fibroblast; [3],15% and 14%
same,Total Cell Count,Fibroblast; [3],259 and 302
same,Population Apoptotic (%),Fibroblast; [4],48% and 45%
same,Population Fragmented Nuclei (%),Fibroblast; [4],18% and 23%
same,Population Healthy Nuclei (%),Fibroblast; [4],42% and 48%
same,Population Hoechst High Intensity Objects (%),Fibroblast; [4],7% and 6%
same,Population Membrane Permeable-Phenotype (%),Fibroblast; [4],2% and 1%
same,Population Mitochondria Different-Phenotype (%),Fibroblast; [4],13% and 8%
same,Population Mitotic Cells (%),Fibroblast; [4],51% and 54%
same,Population Normal (%),Fibroblast; [4],92% and 93%
same,Population Pyknosed Nuclei (%),Fibroblast; [4],39% and 28%
same,Population Tubulin-Different-Phenotype (%),Fibroblast; [4],23% and 15%
same,Total Cell Count,Fibroblast; [4],228 and 250
same,Population Apoptotic (%),Fibroblast; [5],56% and 60%
same,Population Fragmented Nuclei (%),Fibroblast; [5],27% and 18%
same,Population Healthy Nuclei (%),Fibroblast; [5],67% and 71%
same,Population Hoechst High Intensity Objects (%),Fibroblast; [5],0%
same,Population Membrane Permeable-Phenotype (%),Fibroblast; [5],1%
same,Population Mitochondria Different-Phenotype (%),Fibroblast; [5],1% and 3%
same,Population Mitotic Cells (%),Fibroblast; [5],43% and 40%
same,Population Normal (%),Fibroblast; [5],99%
same,Population Pyknosed Nuclei (%),Fibroblast; [5],5% and 10%
same,Population Tubulin-Different-Phenotype (%),Fibroblast; [5],18% and 17%
same,Total Cell Count,Fibroblast; [5],294 and 298
same,Population Apoptotic (%),Fibroblast; [6],67% and 55%
same,Population Fragmented Nuclei (%),Fibroblast; [6],20% and 22%
same,Population Healthy Nuclei (%),Fibroblast; [6],29% and 36%
same,Population Hoechst High Intensity Objects (%),Fibroblast; [6],11% and 10%
same,Population Membrane Permeable-Phenotype (%),Fibroblast; [6],7% and 2%
same,Population Mitochondria Different-Phenotype (%),Fibroblast; [6],21% and 16%
same,Population Mitotic Cells (%),Fibroblast; [6],32% and 44%
same,Population Normal (%),Fibroblast; [6],88% and 89%
same,Population Pyknosed Nuclei (%),Fibroblast; [6],49% and 40%
same,Population Tubulin-Different-Phenotype (%),Fibroblast; [6],25% and 15%
same,Total Cell Count,Fibroblast; [6],194 and 215
same,Population Apoptotic (%),HEK-293T; [1],50% and 60%
same,Population Fragmented Nuclei (%),HEK-293T; [1],3% and 5%
same,Population Healthy Nuclei (%),HEK-293T; [1],85% and 82%
same,Population Hoechst High Intensity Objects (%),HEK-293T; [1],12% and 13%
same,Population Membrane Permeable-Phenotype (%),HEK-293T; [1],2% and 1%
same,Population Mitochondria Different-Phenotype (%),HEK-293T; [1],57% and 50%
same,Population Mitotic Cells (%),HEK-293T; [1],50% and 39%
same,Population Normal (%),HEK-293T; [1],87% and 86%
same,Population Pyknosed Nuclei (%),HEK-293T; [1],11%
same,Population Tubulin-Different-Phenotype (%),HEK-293T; [1],79% and 80%
same,Total Cell Count,HEK-293T; [1],342 and 430
same,Population Apoptotic (%),HEK-293T; [2],77% and 90%
same,Population Fragmented Nuclei (%),HEK-293T; [2],7% and 15%
same,Population Healthy Nuclei (%),HEK-293T; [2],66% and 63%
same,Population Hoechst High Intensity Objects (%),HEK-293T; [2],66% and 71%
same,Population Membrane Permeable-Phenotype (%),HEK-293T; [2],15% and 21%
same,Population Mitochondria Different-Phenotype (%),HEK-293T; [2],60% and 54%
same,Population Mitotic Cells (%),HEK-293T; [2],22% and 9%
same,Population Normal (%),HEK-293T; [2],33% and 28%
same,Population Pyknosed Nuclei (%),HEK-293T; [2],26% and 21%
same,Population Tubulin-Different-Phenotype (%),HEK-293T; [2],68% and 63%
same,Total Cell Count,HEK-293T; [2],206 and 183
same,Population Apoptotic (%),HEK-293T; [3],58% and 60%
same,Population Fragmented Nuclei (%),HEK-293T; [3],5% and 3%
same,Population Healthy Nuclei (%),HEK-293T; [3],86% and 89%
same,Population Hoechst High Intensity Objects (%),HEK-293T; [3],13% and 16%
same,Population Membrane Permeable-Phenotype (%),HEK-293T; [3],1% and 2%
same,Population Mitochondria Different-Phenotype (%),HEK-293T; [3],60% and 50%
same,Population Mitotic Cells (%),HEK-293T; [3],41% and 40%
same,Population Normal (%),HEK-293T; [3],86% and 83%
same,Population Pyknosed Nuclei (%),HEK-293T; [3],8% and 6%
same,Population Tubulin-Different-Phenotype (%),HEK-293T; [3],72% and 71%
same,Total Cell Count,HEK-293T; [3],413 and 427
same,Population Apoptotic (%),HEK-293T; [4],95% and 72%
same,Population Fragmented Nuclei (%),HEK-293T; [4],11% and 14%
same,Population Healthy Nuclei (%),HEK-293T; [4],59% and 66%
same,Population Hoechst High Intensity Objects (%),HEK-293T; [4],67% and 66%
same,Population Membrane Permeable-Phenotype (%),HEK-293T; [4],14% and 13%
same,Population Mitochondria Different-Phenotype (%),HEK-293T; [4],66% and 63%
same,Population Normal (%),HEK-293T; [4],32% and 33%
same,Population Pyknosed Nuclei (%),HEK-293T; [4],29% and 19%
same,Population Tubulin-Different-Phenotype (%),HEK-293T; [4],61% and 55%
same,Total Cell Count,HEK-293T; [4],216 and 168
same,Population Apoptotic (%),HEK-293T; [5],40% and 66%
same,Population Fragmented Nuclei (%),HEK-293T; [5],5%
same,Population Healthy Nuclei (%),HEK-293T; [5],88% and 87%
same,Population Hoechst High Intensity Objects (%),HEK-293T; [5],8% and 10%
same,Population Membrane Permeable-Phenotype (%),HEK-293T; [5],1% and 0%
same,Population Mitochondria Different-Phenotype (%),HEK-293T; [5],32% and 41%
same,Population Mitotic Cells (%),HEK-293T; [5],59% and 33%
same,Population Normal (%),HEK-293T; [5],91% and 89%
same,Population Pyknosed Nuclei (%),HEK-293T; [5],5% and 7%
same,Population Tubulin-Different-Phenotype (%),HEK-293T; [5],61% and 73%
same,Total Cell Count,HEK-293T; [5],596 and 593
same,Population Apoptotic (%),HEK-293T; [6],77% and 87%
same,Population Fragmented Nuclei (%),HEK-293T; [6],9% and 15%
same,Population Healthy Nuclei (%),HEK-293T; [6],57% and 60%
same,Population Hoechst High Intensity Objects (%),HEK-293T; [6],67%
same,Population Membrane Permeable-Phenotype (%),HEK-293T; [6],14% and 10%
same,Population Mitochondria Different-Phenotype (%),HEK-293T; [6],63% and 70%
same,Population Mitotic Cells (%),HEK-293T; [6],22% and 12%
same,Population Normal (%),HEK-293T; [6],32%
same,Population Pyknosed Nuclei (%),HEK-293T; [6],32% and 24%
same,Population Tubulin-Different-Phenotype (%),HEK-293T; [6],48% and 57%
same,Total Cell Count,HEK-293T; [6],254 and 203
same,Population Apoptotic (%),U2OS; [1],100% and 51%
same,Population Fragmented Nuclei (%),U2OS; [1],11% and 6%
same,Population Healthy Nuclei (%),U2OS; [1],70% and 76%
same,Population Hoechst High Intensity Objects (%),U2OS; [1],0%
same,Population Membrane Permeable-Phenotype (%),U2OS; [1],16% and 7%
same,Population Normal (%),U2OS; [1],100%
same,Population Pyknosed Nuclei (%),U2OS; [1],17% and 16%
same,Population Tubulin-Different-Phenotype (%),U2OS; [1],19% and 25%
same,Population Apoptotic (%),U2OS; [2],36% and 24%
same,Population Healthy Nuclei (%),U2OS; [2],22% and 29%
same,Population Hoechst High Intensity Objects (%),U2OS; [2],3% and 12%
same,Population Membrane Permeable-Phenotype (%),U2OS; [2],16% and 11%
same,Population Mitochondria Different-Phenotype (%),U2OS; [2],50% and 51%
same,Population Mitotic Cells (%),U2OS; [2],63% and 75%
same,Population Normal (%),U2OS; [2],96% and 87%
same,Population Pyknosed Nuclei (%),U2OS; [2],35% and 56%
same,Population Tubulin-Different-Phenotype (%),U2OS; [2],50%
same,Population Apoptotic (%),U2OS; [3],69% and 75%
same,Population Fragmented Nuclei (%),U2OS; [3],4% and 5%
same,Population Healthy Nuclei (%),U2OS; [3],69% and 77%
same,Population Hoechst High Intensity Objects (%),U2OS; [3],0%
same,Population Membrane Permeable-Phenotype (%),U2OS; [3],17% and 6%
same,Population Mitotic Cells (%),U2OS; [3],30% and 24%
same,Population Normal (%),U2OS; [3],100%
same,Population Pyknosed Nuclei (%),U2OS; [3],26% and 16%
same,Population Tubulin-Different-Phenotype (%),U2OS; [3],26% and 23%
same,Population Apoptotic (%),U2OS; [4],56%
same,Population Healthy Nuclei (%),U2OS; [4],19% and 22%
same,Population Hoechst High Intensity Objects (%),U2OS; [4],8% and 11%
same,Population Mitochondria Different-Phenotype (%),U2OS; [4],75% and 69%
same,Population Mitotic Cells (%),U2OS; [4],43%
same,Population Normal (%),U2OS; [4],91% and 88%
same,Population Pyknosed Nuclei (%),U2OS; [4],39% and 64%
same,Population Tubulin-Different-Phenotype (%),U2OS; [4],50% and 60%
same,Population Apoptotic (%),U2OS; [5],80% and 88%
same,Population Fragmented Nuclei (%),U2OS; [5],7% and 5%
same,Population Healthy Nuclei (%),U2OS; [5],49% and 66%
same,Population Hoechst High Intensity Objects (%),U2OS; [5],0%
same,Population Membrane Permeable-Phenotype (%),U2OS; [5],14% and 19%
same,Population Mitochondria Different-Phenotype (%),U2OS; [5],25% and 53%
same,Population Mitotic Cells (%),U2OS; [5],20% and 11%
same,Population Normal (%),U2OS; [5],100%
same,Population Pyknosed Nuclei (%),U2OS; [5],43% and 28%
same,Population Tubulin-Different-Phenotype (%),U2OS; [5],21% and 40%
same,Population Apoptotic (%),U2OS; [6],53% and 87%
same,Population Healthy Nuclei (%),U2OS; [6],31% and 12%
same,Population Membrane Permeable-Phenotype (%),U2OS; [6],53% and 57%
same,Population Mitochondria Different-Phenotype (%),U2OS; [6],84%
same,Population Normal (%),U2OS; [6],95% and 83%
same,Population Pyknosed Nuclei (%),U2OS; [6],36% and 80%
same,Population Tubulin-Different-Phenotype (%),U2OS; [6],100% and 73%
